Measurements as given in ChEMBL document CHEMBL3739331, “Synthesis and Bioactivities of Kanamycin B-Derived Cationic Amphiphiles” (J Med Chem, 2015).
Converted amounts (≈) assume the structure as drawn. The source made the active and inactive calls. The rule behind the calls is not given here.

Assays:
Candida albicans [1] = experiment: Antifungal activity against azole-resistant Candida albicans MYA-1003 after 48 hrs by microbroth dilution method; format: functional; conditions: MYA-1003, 48 h
How it was run: (§1)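 Yeast MIC by broth microdilution, run in duplicate. The aminoglycoside compounds are read as MIC-0 (complete inhibition). Azoles are read as MIC-2 (50% inhibition).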

[2] = Activity of AAC(3)-4 (unknown origin) assessed as compound acetylation activity by Ellman's method
[3] = Activity of AAC(6')-1e/APH(2'')-1a (unknown origin) assessed as compound acetylation activity by Ellman's method
Serratia marcescens = experiment: Activity of Serratia marcescens AAC(6')-2d assessed as compound acetylation activity by Ellman's method
Enterobacter cloacae = experiment: Antibacterial activity against Enterobacter cloacae ATCC 13047 by microdilution method; format: functional
How it was run: (§2)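 Broth microdilution MIC against the named bacterial strain, reported in μg/mL; each determination run at least in duplicate.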

Staphylococcus aureus [4] = experiment: Antibacterial activity against methicillin-resistant Staphylococcus aureus by microdilution method; format: functional
How it was run: (§3)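 Broth microdilution MIC, in μg/mL, against a panel of Gram-positive and Gram-negative strains. Run at least in duplicate.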

Bacillus subtilis = experiment: Antibacterial activity against Bacillus subtilis 168 by microdilution method; format: functional; conditions: subsp. subtilis str. 168; how it was run: as §2
Pseudomonas aeruginosa = experiment: Antibacterial activity against Pseudomonas aeruginosa ATCC 27853 by microdilution method; format: functional; how it was run: as §2
Acinetobacter baumannii = experiment: Antibacterial activity against Acinetobacter baumannii ATCC 19606 by microdilution method; format: functional; how it was run: as §2
Escherichia coli = experiment: Antibacterial activity against Escherichia coli MC1061 by microdilution method; format: functional; how it was run: as §3
[5] = test system: Staphylococcus epidermidis; experiment: Antibacterial activity against Staphylococcus epidermidis ATCC 12228 by microdilution method; format: functional; how it was run: as §2
Candida albicans [6] = experiment: Antifungal activity against azole-susceptible Candida albicans ATCC MYA-2310 after 48 hrs by microbroth dilution method; format: functional; conditions: ATCC MYA-2310, 48 h; how it was run: as §1
Staphylococcus aureus [7] = experiment: Antibacterial activity against Staphylococcus aureus NRS22 (USA 600) by microdilution method; format: functional; how it was run: as §2
Candida albicans [8] = experiment: Antifungal activity against azole-resistant Candida albicans ATCC 90819 after 48 hrs by microbroth dilution method; format: functional; conditions: ATCC 90819, 48 h; how it was run: as §1
Enterococcus = experiment: Antibacterial activity against vancomycin-resistant Enterococcus by microdilution method; format: functional; how it was run: as §3
[9] = test system: Mycobacterium tuberculosis; experiment: Activity of Mycobacterium tuberculosis Eis assessed as compound acetylation activity by Ellman's method
Staphylococcus aureus [10] = experiment: Antibacterial activity against Staphylococcus aureus ATCC 29213 by microdilution method; format: functional; how it was run: as §2
Listeria monocytogenes = experiment: Antibacterial activity against Listeria monocytogenes ATCC 19115 by microdilution method; format: functional; how it was run: as §2
Aspergillus nidulans = experiment: Antifungal activity against Aspergillus nidulans ATCC 38163 after 48 hrs by microbroth dilution method; format: functional; conditions: ATCC 38163, 48 h
How it was run: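 Filamentous fungus MIC by broth microdilution, run in duplicate. All compounds are read as MIC-0 (complete inhibition).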

[11] = test system: Mycobacterium tuberculosis; experiment: Activity of Mycobacterium tuberculosis AAC(2')-1c assessed as compound acetylation activity by Ellman's method
Staphylococcus aureus [12] = experiment: Antibacterial activity against Staphylococcus aureus NRS385 (USA 300) by microdilution method; format: functional; how it was run: as §3
Klebsiella pneumoniae = experiment: Antibacterial activity against Klebsiella pneumoniae ATCC 27736 by microdilution method; format: functional; how it was run: as §2
Candida albicans [13] = experiment: Antifungal activity against azole-resistant Candida albicans MYA-1237 after 48 hrs by microbroth dilution method; format: functional; conditions: MYA-1237, 48 h; how it was run: as §1
Candida albicans [14] = experiment: Antifungal activity against azole-resistant Candida albicans ATCC 64124 after 48 hrs by microbroth dilution method; format: functional; conditions: ATCC 64124, 48 h; how it was run: as §1
Staphylococcus aureus [15] = experiment: Antibacterial activity against Staphylococcus aureus NRS382 (USA 100) by microdilution method; format: functional; how it was run: as §2
Staphylococcus aureus [16] = experiment: Antibacterial activity against Staphylococcus aureus NRS383 (USA 200) by microdilution method; format: functional; how it was run: as §2
Salmonella enterica = experiment: Antibacterial activity against Salmonella enterica ATCC 14028 by microdilution method; format: functional; how it was run: as §2
Candida albicans [17] = experiment: Antifungal activity against azole-susceptible Candida albicans ATCC MYA-2876 after 48 hrs by microbroth dilution method; format: functional; conditions: ATCC MYA-2876, 48 h; how it was run: as §1
[18] = test system: Bacillus subtilis subsp. subtilis str. 168; experiment: Activity of Bacillus subtilis 168 APH(2'')-1a assessed as compound phosphorylation activity by Ellman's method
Candida albicans [19] = experiment: Antifungal activity against azole-resistant Candida albicans ATCC 10231 after 48 hrs by microbroth dilution method; format: functional; conditions: ATCC 10231, 48 h; how it was run: as §1
[20] = Hemolytic activity against mouse RBC at 100 to 500 ug/ml after 60 mins; format: ADME, cell-based; conditions: erythrocyte, 1 h
Candida albicans [21] = experiment: Antifungal activity against azole-resistant Candida albicans ATCC 64124 at sub-MIC measured over 24 hrs by time-kill assay; format: functional, organism-based
How it was run: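 Time-kill assay on C. albicans ATCC 64124 cultures exposed to test compound at 1/2 MIC, MIC and higher concentrations. Amphotericin B at 1 μg/mL and a no-drug culture serve as controls. CFU are counted at intervals over 24 h.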

[22] = test system: Mycolicibacterium smegmatis; experiment: Antibacterial activity against Mycobacterium smegmatis MC2 155 by microdilution method; format: functional; conditions: str. MC2 155; how it was run: as §3

Row | Compound | MIC (Candida albicans [1]) | Activity [2] | Activity [3] | MIC (Enterobacter cloacae) | MIC (Staphylococcus aureus [4]) | MIC (Bacillus subtilis) | MIC (Pseudomonas aeruginosa) | MIC (Acinetobacter baumannii) | MIC (Escherichia coli) | MIC [5] | MIC (Staphylococcus aureus [7]) | MIC (Enterococcus) | MIC (Staphylococcus aureus [10]) | MIC (Listeria monocytogenes) | MIC (Aspergillus nidulans) | MIC (Staphylococcus aureus [12]) | MIC (Klebsiella pneumoniae) | MIC (Staphylococcus aureus [15]) | MIC (Staphylococcus aureus [16]) | MIC (Salmonella enterica) | other results
1 | CCCCCCCCCCCCS(=O)(=O)C[C@@H]1O[C@@H](O[C@@H]2[C@@H](O)[C@H](O[C@@H]3O[C@@H](CN)[C@H](O)[C@@H](O)[C@@H]3N)[C@@H](N)C[C@H]2N)[C@@H](O)[C@H](N)[C@H]1O (stereo in doubt) | 62.5 mg/L (≈ 89.3 µM) | inactive | inactive | > 128 mg/L | 64 mg/L (≈ 91.4 µM) | > 128 mg/L | 16 mg/L (≈ 22.9 µM) | 128 mg/L (≈ 183 µM) | > 128 mg/L | > 128 mg/L | 32 mg/L (≈ 45.7 µM) | 32 mg/L (≈ 45.7 µM) | 128 mg/L (≈ 183 µM) | 4 mg/L (≈ 5.72 µM) | 3.9 mg/L (≈ 5.57 µM) | 64 mg/L (≈ 91.4 µM) | 128 mg/L (≈ 183 µM) | 64 mg/L (≈ 91.4 µM) | 32 mg/L (≈ 45.7 µM) | 64 mg/L (≈ 91.4 µM) | Activity (Serratia marcescens): inactive; MIC (Candida albicans [6]): 62.5 mg/L (≈ 89.3 µM); MIC (Candida albicans [8]): 62.5 mg/L (≈ 89.3 µM); Activity [9]: inactive; Activity [11]: inactive; MIC (Candida albicans [13]): 62.5 mg/L (≈ 89.3 µM); MIC (Candida albicans [14]): 31.2 mg/L (≈ 44.6 µM); MIC (Candida albicans [17]): 31.2 mg/L (≈ 44.6 µM); Activity [18]: inactive; MIC (Candida albicans [19]): 31.2 mg/L (≈ 44.6 µM)
2 | CCCCCCCCCCCCCCS(=O)(=O)C[C@@H]1O[C@@H](O[C@@H]2[C@@H](O)[C@H](O[C@@H]3O[C@@H](CN)[C@H](O)[C@@H](O)[C@@H]3N)[C@@H](N)C[C@H]2N)[C@@H](O)[C@H](N)[C@H]1O (stereo in doubt) | 7.8 mg/L (≈ 10.7 µM) | inactive | inactive | > 128 mg/L | 128 mg/L (≈ 176 µM) | > 128 mg/L | 32 mg/L (≈ 44 µM) | > 128 mg/L | > 128 mg/L | > 128 mg/L | 64 mg/L (≈ 87.9 µM) | 32 mg/L (≈ 44 µM) | 128 mg/L (≈ 176 µM) | 2 mg/L (≈ 2.75 µM) | 1.95 mg/L (≈ 2.68 µM) | 128 mg/L (≈ 176 µM) | > 128 mg/L | 64 mg/L (≈ 87.9 µM) | 128 mg/L (≈ 176 µM) | 128 mg/L (≈ 176 µM) | Activity (Serratia marcescens): inactive; MIC (Candida albicans [6]): 7.8 mg/L (≈ 10.7 µM); MIC (Candida albicans [8]): 7.8 mg/L (≈ 10.7 µM); Activity [9]: inactive; Activity [11]: inactive; MIC (Candida albicans [13]): 7.8 mg/L (≈ 10.7 µM); MIC (Candida albicans [14]): 3.9 mg/L (≈ 5.36 µM); MIC (Candida albicans [17]): 3.9 mg/L (≈ 5.36 µM); Activity [18]: inactive; MIC (Candida albicans [19]): 3.9 mg/L (≈ 5.36 µM)
3 | C[C@@H]1[C@H](O)[C@@H](C)/C=C/C=C/C=C/C=C/C=C/C=C/C=C/[C@H](O[C@@H]2O[C@H](C)[C@@H](O)[C@H](N)[C@@H]2O)C[C@@H]2O[C@](O)(C[C@@H](O)C[C@@H](O)[C@H](O)CC[C@@H](O)C[C@@H](O)CC(=O)O[C@H]1C)C[C@H](O)[C@H]2C(=O)O [AMPHOTERICIN B] |  |  |  |  |  |  |  |  |  |  |  |  |  |  |  |  |  |  |  |  | Activity [20]: Toxic; Activity (Candida albicans [21]): Active
4 | OC(Cn1cncn1)(Cn1cncn1)c1ccc(F)cc1F [FLUCONAZOLE] |  |  |  |  |  |  |  |  |  |  |  |  |  |  | > 62.5 mg/L |  |  |  |  |  | MIC50 (Candida albicans [1]): 62.5 mg/L (≈ 204 µM); MIC50 (Candida albicans [6]): > 125 mg/L; MIC50 (Candida albicans [8]): > 125 mg/L; MIC50 (Candida albicans [13]): 62.5 mg/L (≈ 204 µM); MIC50 (Candida albicans [14]): 125 mg/L (≈ 408 µM); MIC50 (Candida albicans [17]): 15.6 mg/L (≈ 50.9 µM); MIC50 (Candida albicans [19]): 62.5 mg/L (≈ 204 µM)
5 | CCC(C)n1ncn(-c2ccc(N3CCN(c4ccc(OCC5COC(Cn6cncn6)(c6ccc(Cl)cc6Cl)O5)cc4)CC3)cc2)c1=O (centres undefined) [ITRACONAZOLE] |  |  |  |  |  |  |  |  |  |  |  |  |  |  | ≤ 1.95 mg/L |  |  |  |  |  | MIC50 (Candida albicans [1]): 31.2 mg/L (≈ 44.2 µM); MIC50 (Candida albicans [8]): 31.2 mg/L (≈ 44.2 µM); MIC50 (Candida albicans [13]): 31.2 mg/L (≈ 44.2 µM); MIC50 (Candida albicans [14]): > 62.5 mg/L; MIC50 (Candida albicans [17]): 7.8 mg/L (≈ 11.1 µM); MIC50 (Candida albicans [19]): 0.5 mg/L (≈ 0.709 µM)
6 | NC[C@H]1O[C@H](O[C@H]2[C@H](O)[C@@H](O[C@H]3O[C@H](CO)[C@@H](O)[C@H](N)[C@H]3O)[C@H](N)C[C@@H]2N)[C@H](O)[C@@H](O)[C@@H]1O [KANAMYCIN] |  |  |  | 2 mg/L (≈ 4.13 µM) | 128 mg/L (≈ 264 µM) | 2 mg/L (≈ 4.13 µM) | > 128 mg/L | 4 mg/L (≈ 8.26 µM) | 8 mg/L (≈ 16.5 µM) | 1 mg/L (≈ 2.06 µM) | > 128 mg/L | > 128 mg/L | > 128 mg/L | 128 mg/L (≈ 264 µM) |  | > 128 mg/L | 16 mg/L (≈ 33 µM) | > 128 mg/L | > 128 mg/L | 16 mg/L (≈ 33 µM) | MIC [22]: ≤ 0.25 mg/L
